Values after ≈ are worked out from the molar mass of the structure shown.
Assays:
Mus musculus [1] = experiment: Peripheral plasma levels in mice after oral administration of 100 mg/kg dose for 2 hr; type: functional, organism-based; parameters: dose 100 mg/kg
Method in brief: (§1)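 Mice were given the compound orally and sampled for peripheral plasma at each time point. Plasma was assayed microbiologically against Micrococcus luteus seeded in Antibiotic Medium 1. Inhibition zone sizes were read, and concentrations were calculated from each compound's own standard curve. Each value is the mean of five mice per time point.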

Cutibacterium acnes = experiment: In vitro antimicrobial activity against anaerobic bacteria propionibacterium acnes 79; type: functional
[2] = system: Fusobacterium necrophorum; experiment: In vitro antimicrobial activity against anaerobic bacteria usobacterium necrophorum 6054A; type: functional
Mus musculus [3] = experiment: Peripheral plasma levels in mice after oral administration of 100 mg/kg dose for 1 hr; type: functional, organism-based; parameters: dose 100 mg/kg; method in brief: as §1
Mus musculus [4] = experiment: Peripheral plasma levels in mice after oral administration of 50 mg/kg dose for 2 hr; type: functional, organism-based; parameters: dose 50 mg/kg; method in brief: as §1
Mus musculus [5] = experiment: Peripheral plasma levels in mice after oral administration of 100 mg/kg dose for 4 hr; type: functional, organism-based; parameters: dose 100 mg/kg; method in brief: as §1
Staphylococcus aureus [6] = experiment: In vitro antimicrobial activity against aerobic bacteria Staphylococcus aureus X400; type: functional
Phocaeicola vulgatus = experiment: In vitro antimicrobial activity against anaerobic bacteria bacteroides vulgatus 1211; type: functional
Rattus norvegicus [7] = experiment: Peripheral plasma levels in rats after oral administration of 100 mg/kg dose for 0.25 hr; type: functional, organism-based; parameters: dose 100 mg/kg
Method in brief: (§2)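 Rats received 100 mg/kg orally and were sampled for peripheral plasma. Concentrations were measured by Micrococcus luteus agar-diffusion microbiological assay in Antibiotic Medium 1, with zone sizes converted using the standard curve for the appropriate compound. Each value is the average of three rats per time point.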

Staphylococcus aureus [8] = experiment: In vitro antimicrobial activity against Staphylococcus aureus X1; type: functional
[9] = system: Staphylococcus epidermidis; experiment: In vitro antimicrobial activity against aerobic bacteria Streptococcus epi 270; type: functional
Rattus norvegicus [10] = experiment: Peripheral plasma levels in rats after oral administration of 100 mg/kg dose for 1 hr; type: functional, organism-based; parameters: dose 100 mg/kg; method in brief: as §2
Streptococcus pyogenes [11] = experiment: In vitro antimicrobial activity against Streptococcus pyogenes C203; type: functional
[12] = In vitro antimicrobial activity against anaerobic bacteria peptostreptococcus intermedius 1264; type: functional
Clostridioides difficile = experiment: In vitro antimicrobial activity against anaerobic bacteria Clostridium difficile 2994; type: functional
[13] = system: Peptostreptococcus anaerobius; experiment: In vitro antimicrobial activity against anaerobic bacteria eubacterium peptostreptococcus anaerobius 1428,; type: functional
Mus musculus [14] = experiment: Peripheral plasma levels in mice after oral administration of 50 mg/kg dose for 0.25 hr; type: functional, organism-based; parameters: dose 50 mg/kg; method in brief: as §1
Rattus norvegicus [15] = experiment: Peripheral plasma levels in rats after oral administration of 100 mg/kg dose for 2 hr; type: functional, organism-based; parameters: dose 100 mg/kg; method in brief: as §2
Enterococcus faecium = experiment: In vitro antimicrobial activity against Streptococcus faecium X66; type: functional, streptococcus fae-cium
Collinsella aerofaciens = experiment: In vitro antimicrobial activity against anaerobic bacteria eubacterium aerofaciens 1235; type: functional
Staphylococcus aureus [16] = experiment: In vitro antimicrobial activity against aerobic bacteria Staphylococcus aureus V140,; type: functional
[17] = system: Bacteroides thetaiotaomicron; experiment: In vitro antimicrobial activity against anaerobic bacteria bacteroides thetaiotaomicron 1438; type: functional
Staphylococcus aureus [18] = experiment: In vivo effective dose against experimental infections in mice Staphylococcus aureus X1 when administered sc; type: functional
Streptococcus [19] = experiment: In vitro antimicrobial activity against aerobic bacteria Streptococcus D 2041; type: functional
Staphylococcus aureus [20] = experiment: In vivo effective dose against experimental infections in mice Staphylococcus aureus X1 when administered orally; type: functional; conditions: po
Haemophilus influenzae [21] = experiment: In vitro antimicrobial activity against Haemophilus influenzae.; type: functional
Chlamydia trachomatis = experiment: In vitro antimicrobial activity against chlamydia trachomatis.; type: functional
Clostridium perfringens = experiment: In vitro antimicrobial activity against anaerobic bacteria clostridium perfringens 81,; type: functional
Mus musculus [22] = experiment: Peripheral plasma levels in mice after oral administration of 100 mg/kg dose for 0.25 hr; type: functional, organism-based; parameters: dose 100 mg/kg; method in brief: as §1
[23] = system: Staphylococcus epidermidis; experiment: In vitro antimicrobial activity against aerobic bacteria Streptococcus epi 222; type: functional
Streptococcus [24] = experiment: In vitro antimicrobial activity against aerobic bacteria Streptococcus B 14; type: functional
Mus musculus [25] = experiment: Peripheral plasma levels in mice after oral administration of 100 mg/kg dose for 0.5 hr; type: functional, organism-based; parameters: dose 100 mg/kg; method in brief: as §1
Streptococcus [26] = experiment: In vitro antimicrobial activity against aerobic bacteria Streptococcus D 8043; type: functional
Rattus norvegicus [27] = experiment: Peripheral plasma levels in rats after oral administration of 100 mg/kg dose for 0.5 hr; type: functional, organism-based; parameters: dose 100 mg/kg; method in brief: as §2
Streptococcus pyogenes [28] = experiment: In vivo effective dose against experimental infections in rodent caused by Streptococcus pyogenes C203 when administered orally; type: functional; conditions: po
Mus musculus [29] = experiment: Peripheral plasma levels in mice after oral administration of 50 mg/kg dose for 1 hr; type: functional, organism-based; parameters: dose 50 mg/kg; method in brief: as §1
Staphylococcus aureus [30] = experiment: In vitro antimicrobial activity against aerobic bacteria Staphylococcus aureus V135; type: functional
Streptococcus [31] = experiment: In vitro antimicrobial activity against aerobic bacteria Streptococcus D 9960; type: functional
Streptococcus pneumoniae [32] = experiment: In vitro antimicrobial activity against aerobic bacteria Streptococcus pneumoniae B1-438; type: functional, streptococcus pneum
Bacteroides fragilis [33] = experiment: In vitro antimicrobial activity against anaerobic bacteria bacteroides fragilis 1877; type: functional
Clostridium septicum = experiment: In vitro antimicrobial activity against anaerobic bacteria clostridium septicum 1128; type: functional
[34] = system: Haemophilus parainfluenzae; experiment: In vitro antimicrobial activity against aerobic bacteria Haemophilus parainfluenzae 9796; type: functional
Mus musculus [35] = experiment: Peripheral plasma levels in mice after oral administration of 50 mg/kg dose for 0.5 hr; type: functional, organism-based; parameters: dose 50 mg/kg; method in brief: as §1
Haemophilus influenzae [36] = experiment: In vitro antimicrobial activity against aerobic bacteria Haemophilus influenzae 465; type: functional
[37] = system: Prevotella melaninogenica; experiment: In vitro antimicrobial activity against anaerobic bacteria bacteroides melaninogenicus 1856,; type: functional
Streptococcus pyogenes [38] = experiment: In vivo effective dose against experimental infections in rodent caused by Streptococcus pyogenes C203 when administered sc; type: functional
Streptococcus pneumoniae [39] = experiment: In vivo effective dose against experimental infections in mice Strep. pneumoniae park when administered sc; type: functional
Streptococcus [40] = experiment: In vitro antimicrobial activity against aerobic bacteria Streptococcus B 5; type: functional
[41] = system: Staphylococcus epidermidis; experiment: In vitro antimicrobial activity against Staphylococcus epidermidis EPI1; type: functional
Staphylococcus aureus [42] = experiment: In vitro antimicrobial activity against aerobic bacteria Staphylococcus aureus 513E; type: functional
Staphylococcus aureus [43] = experiment: In vitro antimicrobial activity against aerobic bacteria Staphylococcus aureus V41; type: functional
Haemophilus influenzae [44] = experiment: In vitro antimicrobial activity against aerobic bacteria Haemophilus influenzae 76; type: functional
[45] = system: Peptoniphilus asaccharolyticus; experiment: In vitro antimicrobial activity against anaerobic bacteria peptococcus asaccharolyticus 1302; type: functional
Haemophilus influenzae [46] = experiment: In vitro antimicrobial activity against aerobic bacteria Haemophilus influenzae MX366,; type: functional
Fusobacterium = experiment: In vitro antimicrobial activity against anaerobic bacteria fusobacterium symbiosum 1470; type: functional
Eikenella corrodens = experiment: In vitro antimicrobial activity against anaerobic bacteria bacteroides corrodens 1874; type: functional
Rattus norvegicus [47] = experiment: Peripheral plasma levels in rats after oral administration of 100 mg/kg dose for 4 hr; type: functional, organism-based; parameters: dose 100 mg/kg; method in brief: as §2
Mus musculus [48] = experiment: Peripheral plasma levels in mice after oral administration of 50 mg/kg dose for 4 hr; type: functional, organism-based; parameters: dose 50 mg/kg; method in brief: as §1
Streptococcus pneumoniae [49] = experiment: In vitro antimicrobial activity against Streptococcus pneumoniae; type: functional
[50] = system: Prevotella melaninogenica; experiment: In vitro antimicrobial activity against anaerobic bacteria bacteroides melaninogenicus 2736; type: functional
Streptococcus pneumoniae [51] = experiment: In vivo effective dose against experimental infections in mice Strep. pneumoniae park when administered orally; type: functional; conditions: po
Anaerococcus prevotii = experiment: In vitro antimicrobial activity against anaerobic bacteria peptococcus prevoti 1281; type: functional
Bacteroides fragilis [52] = experiment: In vitro antimicrobial activity against anaerobic bacteria bacteroides fragilis 111; type: functional
Bacteroides fragilis [53] = experiment: In vitro antimicrobial activity against anaerobic bacteria bacteroides fragilis 1936B,; type: functional

CC[C@H]1OC(=O)C[C@@H](O)[C@H](C)[C@@H](O[C@@H]2O[C@H](C)[C@@H](O)[C@H](N(C)C)[C@H]2O)[C@@H](CCCl)C[C@@H](C)C(=O)/C=C/C(C)=C/[C@@H]1CO[C@@H]1O[C@H](C)[C@@H](O)[C@@H](OC)[C@H]1OC
Concentration (Mus musculus [1]): 1.5 µg/mL | MIC (Cutibacterium acnes): 16 µg/mL (≈ 20.2 µM) | MIC [2]: 8 µg/mL (≈ 10.1 µM) | Concentration (Mus musculus [3]): 2.8 µg/mL | Concentration (Mus musculus [4]): 0.4 µg/mL | Concentration (Mus musculus [5]): 0.3 µg/mL | MIC (Staphylococcus aureus [6]): 0.12 µg/mL (≈ 0.151 µM) | MIC (Phocaeicola vulgatus): 1 µg/mL (≈ 1.26 µM) | Concentration (Rattus norvegicus [7]): 5.4 µg/mL | MIC (Staphylococcus aureus [8]): 0.25 µg/mL (≈ 0.315 µM) | MIC [9]: > 128 µg/mL | Concentration (Rattus norvegicus [10]): 9.4 µg/mL | MIC (Streptococcus pyogenes [11]): 0.25 µg/mL (≈ 0.315 µM) | MIC [12]: 2 µg/mL (≈ 2.52 µM) | MIC (Clostridioides difficile): < 0.5 µg/mL | MIC [13]: < 0.5 µg/mL | Concentration (Mus musculus [14]): 0.3 µg/mL | Concentration (Rattus norvegicus [15]): 12.7 µg/mL | MIC (Enterococcus faecium): 8 µg/mL (≈ 10.1 µM) | MIC (Collinsella aerofaciens): 4 µg/mL (≈ 5.05 µM) | MIC (Staphylococcus aureus [16]): 0.25 µg/mL (≈ 0.315 µM) | MIC [17]: 2 µg/mL (≈ 2.52 µM) | ED50 (Staphylococcus aureus [18]): 1.8 mg/kg | MIC (Streptococcus [19]): 16 µg/mL (≈ 20.2 µM) | ED50 (Staphylococcus aureus [20]): 9 mg/kg | MIC (Haemophilus influenzae [21]): 16 µg/mL (≈ 20.2 µM) | MIC (Chlamydia trachomatis): 0.25 µg/mL (≈ 0.315 µM) | MIC (Clostridium perfringens): < 0.5 µg/mL | Concentration (Mus musculus [22]): 8.4 µg/mL | MIC [23]: 0.6 µg/mL (≈ 0.757 µM) | MIC (Streptococcus [24]): 64 µg/mL (≈ 80.8 µM) | Concentration (Mus musculus [25]): 6.4 µg/mL | MIC (Streptococcus [26]): 4 µg/mL (≈ 5.05 µM) | Concentration (Rattus norvegicus [27]): 8.8 µg/mL | ED50 (Streptococcus pyogenes [28]): 5 mg/kg | Concentration (Mus musculus [29]): 0.3 µg/mL | MIC (Staphylococcus aureus [30]): 0.25 µg/mL (≈ 0.315 µM) | MIC (Streptococcus [31]): 8 µg/mL (≈ 10.1 µM) | MIC (Streptococcus pneumoniae [32]): > 128 µg/mL | MIC (Bacteroides fragilis [33]): 2 µg/mL (≈ 2.52 µM) | MIC (Clostridium septicum): < 0.5 µg/mL | MIC [34]: 32 µg/mL (≈ 40.4 µM) | Concentration (Mus musculus [35]): 0.4 µg/mL | MIC (Haemophilus influenzae [36]): 16 µg/mL (≈ 20.2 µM) | MIC [37]: 1 µg/mL (≈ 1.26 µM) | ED50 (Streptococcus pyogenes [38]): 0.7 mg/kg | ED50 (Streptococcus pneumoniae [39]): > 20 mg/kg | MIC (Streptococcus [40]): > 128 µg/mL | MIC [41]: 0.12 µg/mL (≈ 0.151 µM) | MIC (Staphylococcus aureus [42]): 0.12 µg/mL (≈ 0.151 µM) | MIC (Staphylococcus aureus [43]): 0.12 µg/mL (≈ 0.151 µM) | MIC (Haemophilus influenzae [44]): 16 µg/mL (≈ 20.2 µM) | MIC [45]: 2 µg/mL (≈ 2.52 µM) | MIC (Haemophilus influenzae [46]): 16 µg/mL (≈ 20.2 µM) | MIC (Fusobacterium): 2 µg/mL (≈ 2.52 µM) | MIC (Eikenella corrodens): 2 µg/mL (≈ 2.52 µM) | Concentration (Rattus norvegicus [47]): 7.7 µg/mL | Concentration (Mus musculus [48]): < 0.1 µg/mL | MIC (Streptococcus pneumoniae [49]): 1 µg/mL (≈ 1.26 µM) | MIC [50]: 2 µg/mL (≈ 2.52 µM) | ED50 (Streptococcus pneumoniae [51]): > 50 mg/kg | MIC (Anaerococcus prevotii): 1 µg/mL (≈ 1.26 µM) | MIC (Bacteroides fragilis [52]): 2 µg/mL (≈ 2.52 µM) | MIC (Bacteroides fragilis [53]): 2 µg/mL (≈ 2.52 µM)
